Measurements taken from publication PMC7004521 (Cancer Science, 2019).

Assay: Adverse events suspected to be study drug related, phase 1 study
Format: in vivo, human
Outline: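 Adult patients with advanced solid tumours and confirmed MET dysregulation took oral capsules twice daily from 100 up to 600 mg in escalation, or 400 mg bid tablets, in 28-day cycles. Expansion was 600 mg bid capsules, with a switch to 400 mg bid tablets allowed. Patients were included if they had ≥1 dose and ≥1 valid post-baseline safety assessment. Events were graded by CTCAE v4.0.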

[1] = drug-related, all escalation N=38
[2] = drug-related, all expansions RP2D N=38
[3] = drug-related, escalation 400 mg bid tablet n=5
[4] = drug-related, escalation 450 mg bid n=9
[5] = drug-related, escalation 600 mg bid n=8

Compound: CNC(=O)c1ccc(-c2cnc3ncc(Cc4ccc5ncccc5c4)n3n2)cc1F [capmatinib]
- tolerability (across all explored doses): well tolerated
- ALT increased, all grades [1]: 3 (8) n (%)
- ALT increased, grade 3/4 [1]: 2 (5) n (%)
- AST increased, all grades [1]: 5 (13) n (%)
- AST increased, grade 3/4 [1]: 1 (3) n (%)
- Amylase increased, all grades [1]: 2 (5) n (%)
- Amylase increased, grade 3/4 [1]: 1 (3) n (%)
- Asthenia, all grades [1]: 6 (16) n (%)
- Asthenia, grade 3/4 [1]: 0 n (%)
- Blood bilirubin increased, all grades [1]: 4 (11) n (%)
- Blood bilirubin increased, grade 3/4 [1]: 1 (3) n (%)
- Blood creatinine increased, all grades [1]: 2 (5) n (%)
- Blood creatinine increased, grade 3/4 [1]: 0 n (%)
- Constipation, all grades [1]: 3 (8) n (%)
- Constipation, grade 3/4 [1]: 0 n (%)
- Decreased appetite, all grades [1]: 11 (29) n (%)
- Diarrhea, all grades [1]: 5 (13) n (%)
- Diarrhea, grade 3/4 [1]: 0 n (%)
- Dizziness, all grades [1]: 1 (3) n (%)
- Dizziness, grade 3/4 [1]: 0 n (%)
- Dyspepsia, all grades [1]: 1 (3) n (%)
- Dyspepsia, grade 3/4 [1]: 0 n (%)
- Fatigue, all grades [1]: 10 (26) n (%)
- Fatigue, grade 3/4 [1]: 3 (8) n (%)
- Headache, all grades [1]: 2 (5) n (%)
- Headache, grade 3/4 [1]: 0 n (%)
- Hypoalbuminemia, all grades [1]: 6 (16) n (%)
- Hypoalbuminemia, grade 3/4 [1]: 1 (3) n (%)
- Hypophagia, all grades [1]: 2 (5) n (%)
- Hypophagia, grade 3/4 [1]: 2 (5) n (%)
- Lipase increased, all grades [1]: 1 (3) n (%)
- Lipase increased, grade 3/4 [1]: 1 (3) n (%)
- Maculo‐papular rash, all grades [1]: 1 (3) n (%)
- Maculo‐papular rash, grade 3/4 [1]: 0 n (%)
- Myalgia, all grades [1]: 2 (5) n (%)
- Myalgia, grade 3/4 [1]: 0 n (%)
- Nausea, all grades [1]: 12 (32) n (%)
- Nausea, grade 3/4 [1]: 0 n (%)
- Odynophagia, all grades [1]: 2 (5) n (%)
- Odynophagia, grade 3/4 [1]: 0 n (%)
- Peripheral edema, all grades [1]: 8 (21) n (%)
- Peripheral edema, grade 3/4 [1]: 1 (3) n (%)
- Pyrexia, all grades [1]: 2 (5) n (%)
- Pyrexia, grade 3/4 [1]: 0 n (%)
- Stomatitis, all grades [1]: 2 (5) n (%)
- Stomatitis, grade 3/4 [1]: 0 n (%)
- Thrombocytopenia, all grades [1]: 1 (3) n (%)
- Thrombocytopenia, grade 3/4 [1]: 0 n (%)
- Total protein decreased, all grades [1]: 2 (5) n (%)
- Total protein decreased, grade 3/4 [1]: 0 n (%)
- Upper abdominal pain, all grades [1]: 2 (5) n (%)
- Upper abdominal pain, grade 3/4 [1]: 0 n (%)
- Vomiting, all grades [1]: 11 (29) n (%)
- Vomiting, grade 3/4 [1]: 0 n (%)
- ALT increased, all grades [2]: 2 (5) n (%)
- ALT increased, grade 3/4 [2]: 2 (5) n (%)
- AST increased, all grades [2]: 4 (11) n (%)
- Amylase increased, all grades [2]: 0 n (%)
- Amylase increased, grade 3/4 [2]: 0 n (%)
- Asthenia, all grades [2]: 2 (5) n (%)
- Asthenia, grade 3/4 [2]: 0 n (%)
- Blood bilirubin increased, all grades [2]: 0 n (%)
- Blood bilirubin increased, grade 3/4 [2]: 0 n (%)
- Blood creatinine increased, all grades [2]: 2 (5) n (%)
- Blood creatinine increased, grade 3/4 [2]: 1 (3) n (%)
- Constipation, all grades [2]: 1 (3) n (%)
- Constipation, grade 3/4 [2]: 0 n (%)
- Decreased appetite, all grades [2]: 4 (11) n (%)
- Decreased appetite, grade 3/4 [2]: 0 n (%)
- Diarrhea, all grades [2]: 7 (18) n (%)
- Diarrhea, grade 3/4 [2]: 0 n (%)
- Dizziness, all grades [2]: 2 (5) n (%)
- Dizziness, grade 3/4 [2]: 0 n (%)
- Dyspepsia, all grades [2]: 2 (5) n (%)
- Dyspepsia, grade 3/4 [2]: 0 n (%)
- Fatigue, all grades [2]: 9 (24) n (%)
- Fatigue, grade 3/4 [2]: 1 (3) n (%)
- Headache, all grades [2]: 1 (3) n (%)
- Headache, grade 3/4 [2]: 0 n (%)
- Hypoalbuminemia, all grades [2]: 1 (3) n (%)
- Hypoalbuminemia, grade 3/4 [2]: 0 n (%)
- Lipase increased, all grades [2]: 3 (8) n (%)
- Lipase increased, grade 3/4 [2]: 2 (5) n (%)
- Localized edema, all grades [2]: 2 (5) n (%)
- Localized edema, grade 3/4 [2]: 0 n (%)
- Maculo‐papular rash, all grades [2]: 2 (5) n (%)
- Maculo‐papular rash, grade 3/4 [2]: 0 n (%)
- Myalgia, all grades [2]: 2 (5) n (%)
- Myalgia, grade 3/4 [2]: 0 n (%)
- Nausea, all grades [2]: 11 (29) n (%)
- Nausea, grade 3/4 [2]: 1 (3) n (%)
- Odynophagia, all grades [2]: 0 n (%)
- Odynophagia, grade 3/4 [2]: 0 n (%)
- Peripheral edema, all grades [2]: 10 (26) n (%)
- Peripheral edema, grade 3/4 [2]: 0 n (%)
- Pyrexia, all grades [2]: 0 n (%)
- Pyrexia, grade 3/4 [2]: 0 n (%)
- Stomatitis, all grades [2]: 1 (3) n (%)
- Stomatitis, grade 3/4 [2]: 0 n (%)
- Thrombocytopenia, all grades [2]: 2 (5) n (%)
- Thrombocytopenia, grade 3/4 [2]: 1 (3) n (%)
- Total protein decreased, all grades [2]: 0 n (%)
- Total protein decreased, grade 3/4 [2]: 0 n (%)
- Upper abdominal pain, all grades [2]: 0 n (%)
- Upper abdominal pain, grade 3/4 [2]: 0 n (%)
- Vomiting, all grades [2]: 7 (18) n (%)
- Vomiting, grade 3/4 [2]: 1 (3) n (%)
- ALT increased, all grades [3]: 1 (20) n (%)
- ALT increased, grade 3/4 [3]: 0 n (%)
- AST increased, all grades [3]: 1 (20) n (%)
- Amylase increased, all grades [3]: 0 n (%)
- Amylase increased, grade 3/4 [3]: 0 n (%)
- Asthenia, all grades [3]: 1 (20) n (%)
- Asthenia, grade 3/4 [3]: 0 n (%)
- Blood bilirubin increased, all grades [3]: 0 n (%)
- Blood bilirubin increased, grade 3/4 [3]: 0 n (%)
- Blood creatinine increased, all grades [3]: 0 n (%)
- Blood creatinine increased, grade 3/4 [3]: 0 n (%)
- Constipation, all grades [3]: 1 (20) n (%)
- Constipation, grade 3/4 [3]: 0 n (%)
- Decreased appetite, all grades [3]: 0 n (%)
- Decreased appetite, grade 3/4 [3]: 0 n (%)
- Diarrhea, all grades [3]: 1 (20) n (%)
- Diarrhea, grade 3/4 [3]: 0 n (%)
- Dizziness, all grades [3]: 1 (20) n (%)
- Dizziness, grade 3/4 [3]: 0 n (%)
- Dyspepsia, all grades [3]: 0 n (%)
- Dyspepsia, grade 3/4 [3]: 0 n (%)
- Fatigue, all grades [3]: 1 (20) n (%)
- Fatigue, grade 3/4 [3]: 0 n (%)
- Headache, all grades [3]: 0 n (%)
- Headache, grade 3/4 [3]: 0 n (%)
- Hypoalbuminemia, all grades [3]: 2 (40) n (%)
- Hypoalbuminemia, grade 3/4 [3]: 0 n (%)
- Hypophagia, all grades [3]: 0 n (%)
- Hypophagia, grade 3/4 [3]: 0 n (%)
- Lipase increased, all grades [3]: 0 n (%)
- Lipase increased, grade 3/4 [3]: 0 n (%)
- Maculo‐papular rash, all grades [3]: 0 n (%)
- Maculo‐papular rash, grade 3/4 [3]: 0 n (%)
- Myalgia, all grades [3]: 0 n (%)
- Myalgia, grade 3/4 [3]: 0 n (%)
- Nausea, all grades [3]: 2 (40) n (%)
- Nausea, grade 3/4 [3]: 0 n (%)
- Odynophagia, all grades [3]: 1 (20) n (%)
- Odynophagia, grade 3/4 [3]: 0 n (%)
- Peripheral edema, all grades [3]: 2 (40) n (%)
- Peripheral edema, grade 3/4 [3]: 0 n (%)
- Pyrexia, all grades [3]: 0 n (%)
- Pyrexia, grade 3/4 [3]: 0 n (%)
- Stomatitis, all grades [3]: 1 (20) n (%)
- Stomatitis, grade 3/4 [3]: 0 n (%)
- Thrombocytopenia, all grades [3]: 0 n (%)
- Thrombocytopenia, grade 3/4 [3]: 0 n (%)
- Total protein decreased, all grades [3]: 0 n (%)
- Total protein decreased, grade 3/4 [3]: 0 n (%)
- Upper abdominal pain, all grades [3]: 1 (20) n (%)
- Upper abdominal pain, grade 3/4 [3]: 0 n (%)
- Vomiting, all grades [3]: 1 (20) n (%)
- Vomiting, grade 3/4 [3]: 0 n (%)
- ALT increased, all grades [4]: 1 (11) n (%)
- ALT increased, grade 3/4 [4]: 1 (11) n (%)
- AST increased, all grades [4]: 1 (11) n (%)
- AST increased, grade 3/4 [4]: 1 (11) n (%)
- Amylase increased, all grades [4]: 0 n (%)
- Amylase increased, grade 3/4 [4]: 0 n (%)
- Asthenia, all grades [4]: 1 (11) n (%)
- Asthenia, grade 3/4 [4]: 0 n (%)
- Blood bilirubin increased, all grades [4]: 0 n (%)
- Blood bilirubin increased, grade 3/4 [4]: 0 n (%)
- Blood creatinine increased, all grades [4]: 0 n (%)
- Blood creatinine increased, grade 3/4 [4]: 0 n (%)
- Constipation, all grades [4]: 0 n (%)
- Constipation, grade 3/4 [4]: 0 n (%)
- Decreased appetite, all grades [4]: 3 (33) n (%)
- Decreased appetite, grade 3/4 [4]: 0 n (%)
- Diarrhea, all grades [4]: 0 n (%)
- Diarrhea, grade 3/4 [4]: 0 n (%)
- Dizziness, all grades [4]: 0 n (%)
- Dizziness, grade 3/4 [4]: 0 n (%)
- Dyspepsia, all grades [4]: 0 n (%)
- Dyspepsia, grade 3/4 [4]: 0 n (%)
- Fatigue, all grades [4]: 3 (33) n (%)
- Fatigue, grade 3/4 [4]: 1 (11) n (%)
- Headache, all grades [4]: 1 (11) n (%)
- Headache, grade 3/4 [4]: 0 n (%)
- Hypoalbuminemia, all grades [4]: 0 n (%)
- Hypoalbuminemia, grade 3/4 [4]: 0 n (%)
- Hypophagia, all grades [4]: 0 n (%)
- Hypophagia, grade 3/4 [4]: 0 n (%)
- Lipase increased, all grades [4]: 0 n (%)
- Lipase increased, grade 3/4 [4]: 0 n (%)
- Maculo‐papular rash, all grades [4]: 1 (11) n (%)
- Maculo‐papular rash, grade 3/4 [4]: 0 n (%)
- Myalgia, all grades [4]: 0 n (%)
- Myalgia, grade 3/4 [4]: 0 n (%)
- Nausea, all grades [4]: 4 (44) n (%)
- Nausea, grade 3/4 [4]: 0 n (%)
- Odynophagia, all grades [4]: 0 n (%)
- Odynophagia, grade 3/4 [4]: 0 n (%)
- Peripheral edema, all grades [4]: 2 (22) n (%)
- Peripheral edema, grade 3/4 [4]: 0 n (%)
- Pyrexia, all grades [4]: 1 (11) n (%)
- Pyrexia, grade 3/4 [4]: 0 n (%)
- Stomatitis, all grades [4]: 0 n (%)
- Stomatitis, grade 3/4 [4]: 0 n (%)
- Thrombocytopenia, all grades [4]: 0 n (%)
- Thrombocytopenia, grade 3/4 [4]: 0 n (%)
- Total protein decreased, all grades [4]: 0 n (%)
- Total protein decreased, grade 3/4 [4]: 0 n (%)
- Upper abdominal pain, all grades [4]: 0 n (%)
- Upper abdominal pain, grade 3/4 [4]: 0 n (%)
- Vomiting, all grades [4]: 3 (33) n (%)
- Vomiting, grade 3/4 [4]: 0 n (%)
- ALT increased, all grades [5]: 1 (13) n (%)
- ALT increased, grade 3/4 [5]: 1 (13) n (%)
- AST increased, all grades [5]: 2 (25) n (%)
- Amylase increased, all grades [5]: 0 n (%)
- Amylase increased, grade 3/4 [5]: 0 n (%)
- Asthenia, all grades [5]: 0 n (%)
- Asthenia, grade 3/4 [5]: 0 n (%)
- Blood bilirubin increased, all grades [5]: 1 (13) n (%)
- Blood bilirubin increased, grade 3/4 [5]: 0 n (%)
- Blood creatinine increased, all grades [5]: 0 n (%)
- Blood creatinine increased, grade 3/4 [5]: 0 n (%)
- Constipation, all grades [5]: 0 n (%)
- Constipation, grade 3/4 [5]: 0 n (%)
- Decreased appetite, all grades [5]: 3 (38) n (%)
- Decreased appetite, grade 3/4 [5]: 0 n (%)
- Diarrhea, all grades [5]: 2 (25) n (%)
- Diarrhea, grade 3/4 [5]: 0 n (%)
- Dizziness, all grades [5]: 0 n (%)
- Dizziness, grade 3/4 [5]: 0 n (%)
- Dyspepsia, all grades [5]: 1 (13) n (%)
- Dyspepsia, grade 3/4 [5]: 0 n (%)
- Fatigue, all grades [5]: 3 (38) n (%)
- Fatigue, grade 3/4 [5]: 0 n (%)
- Headache, all grades [5]: 0 n (%)
- Headache, grade 3/4 [5]: 0 n (%)
- Hypoalbuminemia, all grades [5]: 1 (13) n (%)
